Measured values: ChEMBL document CHEMBL1641472, “Discovery of novel phenylpyridone derivatives as potent and selective MCH1R antagonists” (Bioorg Med Chem, 2011)
pIC50: −log10 of the molar value. Active and inactive are the calls of the source. The calls are words filed in the database; no cut-off is given here.

Columns and labels:
[1] = molecular target: T1, Melanin-concentrating hormone receptor 1 (Homo sapiens, UniProt Q99705); assay: Displacement of [125I]MCH from human MCHR1 expressed in CHO cells by competition binding assay; type: cell-based
Summary of the method: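 Competition binding against [¹²⁵I]-MCH radioligand on membranes from CHO cells expressing human MCH1R; IC50 values are means of two experiments.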

[2] = Drug level in Sprague-Dawley rat plasma at 10 mg/kg, po after 2 hrs; type: ADME, organism-based; design: dose 10 mg/kg, route oral; conditions: read-out: Drug uptake
Mus musculus [3] = assay: Suppression of spontaneous food intake in diet-induced obese C57BL/6 mouse model at 10 mg/kg, po after 24 hrs; type: functional
Summary of the method: (§1)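 Established DIO mice on high-fat diet given a single oral dose (3, 10, 30 mg/kg) 1–2 h before dark onset, after recording daily intake and body weight; food intake measured 24 h post-dose versus vehicle group.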

Mus musculus [4] = assay: Suppression of spontaneous food intake in diet-induced obese C57BL/6 mouse model at 30 mg/kg, po after 24 hrs; type: functional; summary of the method: as §1
[5] = Ratio of drug level in brain to plasma in Sprague-Dawley rat plasma at 10 mg/kg, po after 2 hrs; type: ADME, organism-based; design: dose 10 mg/kg, route oral
Mus musculus [6] = assay: Suppression of spontaneous food intake in diet-induced obese C57BL/6 mouse model treated orally after 24 hrs; type: functional, organism-based; summary of the method: as §1
Brain = assay: Drug level in Sprague-Dawley rat brain measured per gram of tissue at 10 mg/kg, po after 2 hrs; type: ADME, organism-based; design: dose 10 mg/kg, route oral; conditions: in vivo
[7] = Drug level in Sprague-Dawley rat cerebrospinal fluid at 10 mg/kg, po after 2 hrs; type: ADME, organism-based; design: dose 10 mg/kg, route oral; conditions: read-out: Drug uptake
Mus musculus [8] = assay: Antiobese effect in diet-induced obese C57BL/6 mouse model assessed as loss of body weight at 10 mg/kg, po QD for 1.5 months; type: functional
Summary of the method: (§2)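 Established high-fat-fed DIO mice dosed orally once daily at 3, 10 or 30 mg/kg for 1.5 months, each dose given 1–2 h before dark period after daily food intake and body weight recording; body weight change at end of treatment versus vehicle controls, mean ± SEM.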

Mus musculus [9] = assay: Suppression of spontaneous food intake in diet-induced obese C57BL/6 mouse model at 3 mg/kg, po after 24 hrs; type: functional; summary of the method: as §1
[10] = molecular target: T1, Melanin-concentrating hormone receptor 1; assay: Antagonist activity at human MCHR1 expressed in CHO cells assessed as inhibition of MCH-induced intracellular calcium release by FLIPR assay; type: functional, cell-based
Summary of the method: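 Agonist-induced intracellular calcium release measured by FLIPR in CHO cells stably expressing human MCH1R; antagonism taken as inhibition of the MCH-evoked signal.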

Mus musculus [11] = assay: Antiobese effect in diet-induced obese C57BL/6 mouse model assessed as loss of body weight at 3 mg/kg, po QD for 1.5 months; type: functional; summary of the method: as §2
Mus musculus [12] = assay: Suppression of spontaneous food intake in diet-induced obese C57BL/6 mouse model treated orally chronic administration QD for 1.5 months after 24 hrs; type: functional, organism-based
Mus musculus [13] = assay: Antiobese effect in diet-induced obese C57BL/6 mouse model assessed as loss of body weight at 30 mg/kg, po QD for 1.5 months; type: functional; summary of the method: as §2
[14] = molecular target: Voltage-gated inwardly rectifying potassium channel KCNH2 (Homo sapiens, UniProt Q12809); assay: Displacement of [35S]N-[(4R)-10-[(2R)-6-cyano-1,2,3,4-tetrahydro-2-naphthyl]-3,4-dihydro-4-hydroxyspiro[2H-1-benzopyran-2,40-piperidin]-6-yl]methanesulfonamide from human ERG expressed in HEK293 cells
Chain of Voltage-gated inwardly rectifying potassium channel KCNH2 (Q12809 whole entry): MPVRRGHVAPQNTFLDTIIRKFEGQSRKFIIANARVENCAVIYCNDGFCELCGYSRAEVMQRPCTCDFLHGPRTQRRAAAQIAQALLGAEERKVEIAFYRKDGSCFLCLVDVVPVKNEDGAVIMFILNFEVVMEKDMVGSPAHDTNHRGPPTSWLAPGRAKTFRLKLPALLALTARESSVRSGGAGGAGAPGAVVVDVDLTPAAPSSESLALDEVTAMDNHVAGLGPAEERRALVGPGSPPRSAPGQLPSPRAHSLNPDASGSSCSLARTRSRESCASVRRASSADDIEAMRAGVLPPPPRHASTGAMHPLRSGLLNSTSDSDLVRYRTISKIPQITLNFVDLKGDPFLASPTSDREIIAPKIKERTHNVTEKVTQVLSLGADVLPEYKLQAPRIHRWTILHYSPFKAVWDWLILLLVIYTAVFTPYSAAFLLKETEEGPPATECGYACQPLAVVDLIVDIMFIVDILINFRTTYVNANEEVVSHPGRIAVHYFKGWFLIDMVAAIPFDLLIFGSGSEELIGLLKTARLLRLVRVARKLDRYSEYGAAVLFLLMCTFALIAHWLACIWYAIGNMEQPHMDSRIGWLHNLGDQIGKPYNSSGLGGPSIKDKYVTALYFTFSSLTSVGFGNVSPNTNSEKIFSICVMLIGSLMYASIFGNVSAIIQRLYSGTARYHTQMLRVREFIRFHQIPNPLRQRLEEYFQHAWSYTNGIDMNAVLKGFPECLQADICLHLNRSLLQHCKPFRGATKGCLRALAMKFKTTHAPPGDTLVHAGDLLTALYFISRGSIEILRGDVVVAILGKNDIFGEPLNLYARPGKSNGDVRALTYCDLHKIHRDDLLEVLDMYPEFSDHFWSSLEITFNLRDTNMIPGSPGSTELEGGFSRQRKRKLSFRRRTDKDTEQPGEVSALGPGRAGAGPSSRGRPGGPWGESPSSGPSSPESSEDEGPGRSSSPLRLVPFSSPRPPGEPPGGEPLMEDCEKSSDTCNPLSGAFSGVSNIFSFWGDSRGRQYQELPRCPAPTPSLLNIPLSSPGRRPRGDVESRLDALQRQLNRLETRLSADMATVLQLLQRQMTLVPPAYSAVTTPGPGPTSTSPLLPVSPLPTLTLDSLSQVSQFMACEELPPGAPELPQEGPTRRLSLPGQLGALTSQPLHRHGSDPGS

T1 sequence (Q99705 whole entry): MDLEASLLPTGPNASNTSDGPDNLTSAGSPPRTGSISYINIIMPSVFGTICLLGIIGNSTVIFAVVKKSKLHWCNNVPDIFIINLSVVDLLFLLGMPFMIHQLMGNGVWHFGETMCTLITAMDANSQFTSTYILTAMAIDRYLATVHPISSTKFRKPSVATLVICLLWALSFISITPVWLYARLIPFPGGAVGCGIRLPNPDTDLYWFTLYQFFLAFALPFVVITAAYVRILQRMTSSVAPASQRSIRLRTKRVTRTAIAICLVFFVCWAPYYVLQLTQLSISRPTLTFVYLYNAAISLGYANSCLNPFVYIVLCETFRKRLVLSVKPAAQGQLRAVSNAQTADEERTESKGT

| pIC50 [1] | pIC50 [10] | SMILES | further results |
| --- | --- | --- | --- |
| 6.74 | – | CN(C)CC(C)(C)Oc1ccc(-n2ccc(OCc3ccccc3)cc2=O)cc1 | – |
| – | 7.64 | O=c1cc(OCc2ccc(F)cc2)ccn1-c1ccc(OCCN2CCCC2)cc1 | concentration at 2 h [2]: 1000 nM; Activity (Mus musculus [3]): 13%; Activity (Mus musculus [4]): 19%; Kp at 2 h [5]: 2.4; Activity (Mus musculus [6]): Dose-dependent effect; Drug uptake (Brain): 2.4 nmol/g; concentration at 2 h [7]: 55 nM; Activity (Mus musculus [8]): 11%; Activity (Mus musculus [9]): 6%; Activity (Mus musculus [11]): 4%; Activity (Mus musculus [12]): Dose-dependent effect; Activity (Mus musculus [13]): 21% |
| 6.19 | – | O=c1cc(OCCc2ccc(F)cc2)ccn1-c1ccc(OCCN2CCCC2)cc1 | – |
| 8.29 | 7.66 | CC(C)N(CCOc1ccc(-n2ccc(OCc3ccccc3)cc2=O)cc1)C(C)C | – |
| 8.06 | 7.52 | O=c1cc(OCc2ccccc2F)ccn1-c1ccc(OCCN2CCCC2)cc1 | pIC50 [14]: 5.37 |
| 7.74 | – | CN1CCCCC1COc1ccc(-n2ccc(OCc3ccccc3)cc2=O)cc1 (stereo not given) | – |
| 8.85 | 7.77 | O=c1cc(OCc2ccc(Cl)cc2)ccn1-c1ccc(OCCN2CCCC2)cc1 | concentration at 2 h [2]: 470 nM; Kp at 2 h [5]: 3.6; Drug uptake (Brain): 1.67 nmol/g; concentration at 2 h [7]: 10 nM |
| < 6.00 | – | O=c1cc(-c2ccc(F)cc2)ccn1-c1ccc(OCCN2CCCCC2)cc1 | – |
| 8.23 | 7.66 | O=c1cc(OCc2cccc(F)c2)ccn1-c1ccc(OCCN2CCCC2)cc1 | – |
| – | 7.74 | CN(C)CCOc1ccc(-n2ccc(OCc3ccccc3)cc2=O)cc1 | pIC50 [14]: < 5.00 |

The remaining lines, values behind:

| SMILES | pIC50 [1] | pIC50 [10] | further results |
| --- | --- | --- | --- |
| O=c1cc(OCc2ccc(-c3ccccc3)cc2)ccn1-c1ccc(OCCN2CCCC2)cc1 | 6.19 | – | – |
| CN1CCCC1COc1ccc(-n2ccc(OCc3ccccc3)cc2=O)cc1 (stereo not given) | 7.92 | 7.64 | – |
| O=c1cc(OCCOc2ccc(F)cc2)ccn1-c1ccc(OCCN2CCCC2)cc1 | 6.82 | – | – |
| O=c1cc(OCc2ccccc2Cl)ccn1-c1ccc(OCCN2CCCC2)cc1 | 7.92 | – | – |
| O=c1cc(Oc2ccc(F)cc2)ccn1-c1ccc(OCCN2CCCCC2)cc1 | < 6.00 | – | – |
| O=c1cc(OCc2ccccc2)ccn1-c1ccc(OCCN2CCOCC2)cc1 | 7.62 | 7.47 | pIC50 [14]: < 5.00 |
| CN1CCC(Oc2ccc(-n3ccc(OCc4ccccc4)cc3=O)cc2)C1 (stereo not given) | 7.74 | – | pIC50 [14]: < 5.00 |
| CCN(CC)CCN(C)c1ccc(-n2ccc(OCc3ccccc3)cc2=O)cc1 | 7.80 | – | pIC50 [14]: 5.77 |
| COc1ccc(COc2ccn(-c3ccc(OCCN4CCCC4)cc3)c(=O)c2)cc1 | – | 7.96 | – |
| CN(C)CC1CCc2cc(NC(=O)c3ccc(-c4ccc(F)cc4)cc3)ccc2C1 (stereo not given) | – | – | Activity (Mus musculus [4]): Active |
| CCN(CC)CCOc1ccc(-n2ccc(OCc3ccccc3)cc2=O)cc1 | 8.18 | 7.62 | pIC50 [14]: 5.01 |
| CCN(CC)CCN(C(=O)OC)c1ccc(-n2ccc(OCc3ccccc3)cc2=O)cc1 | < 6.00 | – | – |
| O=c1cc(OCc2ccc(C(F)(F)F)cc2)ccn1-c1ccc(OCCN2CCCC2)cc1 | 8.17 | 7.31 | – |
| CC(CN(C)C)Oc1ccc(-n2ccc(OCc3ccccc3)cc2=O)cc1 (stereo not given) | 7.29 | – | – |
| O=c1cc(OCc2ccccc2)ccn1-c1ccc(OCCN2CCCCC2)cc1 | – | 7.72 | concentration at 2 h [2]: 200 nM; Kp at 2 h [5]: 3.8; Drug uptake (Brain): 0.76 nmol/g |
| O=c1cc(OCc2ccc3ccccc3c2)ccn1-c1ccc(OCCN2CCCC2)cc1 | 8.11 | 6.76 | – |
